Measured values: ChEMBL document CHEMBL4041530, “Development of spiroguanidine-derived α7 neuronal nicotinic receptor partial agonists” (Bioorg Med Chem Lett, 2017)

Organism: Homo sapiens
Assay: Selectivity ratio of IC50 for 5-HT3A receptor (unknown origin) to EC50 for alpha7 nAChR (unknown origin) expressed in HEK293 cells
Type: cell-based
Outline: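 Selectivity ratio calculated as 5-HT3A IC50 (FLIPR Ca2+ antagonist assay) divided by α7 EC50 (FLIPR Ca2+ agonist assay).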

| SMILES | Ratio IC50/EC50 |
| --- | --- |
| Clc1ccc2c(NC3=NCC4(CN5CCC4CC5)N3)ncnn12 (centres undefined) | 610 |
| Clc1cccc2sc(NC3=NCC4(CN5CCC4CC5)N3)nc12 (racemic) | 0.32 |
| COc1cc(NC2=NCC3(CN4CCC3CC4)N2)ncn1 (racemic) | > 77 |

These molecules were tested against T1, 5-hydroxytryptamine receptor 3A (Homo sapiens, UniProt P46098) (assay: Antagonist activity at 5-HT3A receptor (unknown origin) assessed as decrease in calcium influx by Fluo-4-AM dye based FLIPR assay).
T1 sequence (P46098 whole entry): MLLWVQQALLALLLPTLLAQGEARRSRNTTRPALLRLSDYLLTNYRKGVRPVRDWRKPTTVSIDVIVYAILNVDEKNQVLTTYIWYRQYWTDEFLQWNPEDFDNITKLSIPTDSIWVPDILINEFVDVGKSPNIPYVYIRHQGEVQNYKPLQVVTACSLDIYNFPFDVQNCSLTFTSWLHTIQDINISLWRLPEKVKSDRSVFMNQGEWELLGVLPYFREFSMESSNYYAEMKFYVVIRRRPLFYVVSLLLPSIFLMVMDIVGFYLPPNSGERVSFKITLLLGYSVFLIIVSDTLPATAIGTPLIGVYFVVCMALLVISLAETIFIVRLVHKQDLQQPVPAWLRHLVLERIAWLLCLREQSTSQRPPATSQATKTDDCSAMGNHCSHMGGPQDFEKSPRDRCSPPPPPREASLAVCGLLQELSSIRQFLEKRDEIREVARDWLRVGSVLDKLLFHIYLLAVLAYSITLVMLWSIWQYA
Outline: (§1)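 Ca2+-based fluorescence imaging plate reader screen, run as two assays: α7 nAChR agonism and 5-HT3A receptor antagonism. Number of determinations recorded per value.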

| SMILES | IC50 [nM] |
| --- | --- |
| Clc1ccc2c(NC3=NCC4(CN5CCC4CC5)N3)ncnn12 (centres undefined) | 38000 |
| Clc1cccc2sc(NC3=NCC4(CN5CCC4CC5)N3)nc12 (racemic) | 38 |
| COc1cc(NC2=NCC3(CN4CCC3CC4)N2)ncn1 (racemic) | > 100000 |

The molecules below were run against Neuronal acetylcholine receptor subunit alpha-7 (Homo sapiens, UniProt P36544) (assay: Agonist activity at alpha7 nAChR (unknown origin) expressed in HEK293 cells assessed as increase in calcium influx by Fluo-4-AM dye based FLIPR assay).
Neuronal acetylcholine receptor subunit alpha-7, sequence (P36544 whole entry): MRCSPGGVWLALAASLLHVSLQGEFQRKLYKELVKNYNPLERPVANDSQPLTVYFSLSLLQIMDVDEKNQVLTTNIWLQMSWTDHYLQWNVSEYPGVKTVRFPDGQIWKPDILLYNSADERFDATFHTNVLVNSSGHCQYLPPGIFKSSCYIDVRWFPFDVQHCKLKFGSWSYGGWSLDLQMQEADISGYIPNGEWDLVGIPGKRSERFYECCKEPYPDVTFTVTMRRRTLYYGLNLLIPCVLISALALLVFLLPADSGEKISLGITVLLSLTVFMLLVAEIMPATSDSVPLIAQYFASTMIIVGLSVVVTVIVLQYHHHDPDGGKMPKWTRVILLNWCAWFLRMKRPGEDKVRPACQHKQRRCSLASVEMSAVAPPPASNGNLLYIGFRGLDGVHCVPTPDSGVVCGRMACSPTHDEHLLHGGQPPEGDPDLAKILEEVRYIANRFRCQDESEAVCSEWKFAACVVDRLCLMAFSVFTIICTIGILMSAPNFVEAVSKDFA
Type: cell-based
Outline: as §1

| SMILES | EC50 [nM] |
| --- | --- |
| Clc1ccc2c(NC3=NCC4(CN5CCC4CC5)N3)ncnn12 (centres undefined) | 62 |
| Clc1cccc2sc(NC3=NCC4(CN5CCC4CC5)N3)nc12 (racemic) | 120 |
| COc1cc(NC2=NCC3(CN4CCC3CC4)N2)ncn1 (racemic) | 1300 |
